Type in all cases: functional
In assay [1] the test system is Streptococcus pneumoniae. As to the kind of experiment: Antimicrobial activity against Streptococcus pneumoniae R6 by broth microdilution method. The essentials: (§1)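 Reference broth microdilution MIC per CLSI guidelines, testing ceftaroline, penicillin, ceftriaxone and cefotaxime against susceptible laboratory strain R6 and R6 transformants. The transformants carry pbp and/or murM genes with β-lactam-resistance mutations, or genomic DNA, from donors 3191 (Hungarian clone) and 72521 (French isolate). MICs are in μg/ml.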
Background: In broth dilution the organism is exposed to a series of concentrations in liquid medium.

Assay [2] concerns Streptococcus pneumoniae. As to the kind of experiment: Antimicrobial activity against Streptococcus pneumoniae by broth microdilution method.
Assay [3] has as its system Streptococcus pneumoniae. As to the kind of experiment: Antimicrobial activity against Streptococcus pneumoniae 3191 by broth microdilution method.
The subject of assay [4] is Streptococcus pneumoniae. As to the kind of experiment: Antimicrobial activity against Streptococcus pneumoniae 72521 by broth microdilution method.
Assay [5] has as its system Streptococcus pneumoniae. As to the kind of experiment: Antimicrobial activity against Streptococcus pneumoniae R6 transformed with Streptococcus pneumoniae 3191 pbp2x gene by broth microdilution method. The procedure, abridged: as §1
Assay [6] deals with Streptococcus pneumoniae. As to the kind of experiment: Antimicrobial activity against Streptococcus pneumoniae R6 transformed with Streptococcus pneumoniae 3191 pbp2b, pbp1a and murM genes by broth microdilution method. The procedure, abridged:
as §1

Assay [7] concerns Streptococcus pneumoniae. As to the kind of experiment: Antimicrobial activity against Streptococcus pneumoniae R6 transformed with Streptococcus pneumoniae 3191 pbp2x and pbp1a genes by broth microdilution method. The procedure, abridged:
as §1

For assay [8], the system named is Streptococcus pneumoniae. As to the kind of experiment: Antimicrobial activity against Streptococcus pneumoniae R6 transformed with Streptococcus pneumoniae 72521 pbp2x and pbp2b genes by broth microdilution method. The procedure, abridged:
as §1

In assay [9] the test system is Streptococcus pneumoniae. As to the kind of experiment: Antimicrobial activity against Streptococcus pneumoniae R6 transformed with Streptococcus pneumoniae 3191 pbp2x and pbp2b genes by broth microdilution method. The essentials: as §1
The subject of assay [10] is Streptococcus pneumoniae. As to the kind of experiment: Antimicrobial activity against Streptococcus pneumoniae R6 transformed with Streptococcus pneumoniae 3191 pbp2x and Streptococcus pneumoniae 72521 pbp2b genes by broth microdilution method. The procedure, abridged: as §1
For assay [11], the system named is Streptococcus pneumoniae. As to the kind of experiment: Antimicrobial activity against Streptococcus pneumoniae R6 transformed with Streptococcus pneumoniae 72521 pbp2x, pbp1a and pbp2b genes by broth microdilution method. The essentials:
as §1

Assay [12] concerns Streptococcus pneumoniae. As to the kind of experiment: Antimicrobial activity against Streptococcus pneumoniae R6 transformed with Streptococcus pneumoniae 72521 pbp2x, pbp2b and Streptococcus pneumoniae 3191 pbp1a genes by broth microdilution method. The essentials: as §1
Assay [13] relates to Streptococcus pneumoniae. As to the kind of experiment: Antimicrobial activity against Streptococcus pneumoniae R6 transformed with Streptococcus pneumoniae 72521 genomic DNA, pbp2x, pbp1a and pbp2b genes by broth microdilution method. The essentials:
as §1

Assay [14] has as its system Streptococcus pneumoniae. As to the kind of experiment: Antimicrobial activity against Streptococcus pneumoniae R6 transformed with Streptococcus pneumoniae 72521 pbp2x, pbp1a, pbp2b genes and Streptococcus pneumoniae 3191 genomic DNA by broth microdilution method. The procedure, abridged:
as §1

Assay [15] concerns Streptococcus pneumoniae. As to the kind of experiment: Antimicrobial activity against Streptococcus pneumoniae R6 transformed with Streptococcus pneumoniae 72521 pbp2x, pbp1a, pbp2b and Streptococcus pneumoniae 3191 murM genes by broth microdilution method. The essentials: as §1
For assay [16], the system named is Streptococcus pneumoniae. As to the kind of experiment: Antimicrobial activity against Streptococcus pneumoniae R6 transformed with Streptococcus pneumoniae 3191 pbp2x, pbp2b, murM and Streptococcus pneumoniae 72521 pbp1a genes by broth microdilution method. The essentials: as §1
Assay [17] has as its system Streptococcus pneumoniae. As to the kind of experiment: Antimicrobial activity against Streptococcus pneumoniae R6 transformed with Streptococcus pneumoniae 72521 genomic DNA, pbp2x, pbp1a, pbp2b and Streptococcus pneumoniae 3191 pbp1a genes by broth microdilution method. The essentials:
as §1

Assay [18] deals with Streptococcus pneumoniae. As to the kind of experiment: Antimicrobial activity against Streptococcus pneumoniae R6 transformed with Streptococcus pneumoniae 72521 murM, pbp2x, pbp2b and Streptococcus pneumoniae 3191 pbp1a genes by broth microdilution method. The procedure, abridged: as §1
The subject of assay [19] is Streptococcus pneumoniae. As to the kind of experiment: Antimicrobial activity against Streptococcus pneumoniae R6 transformed with Streptococcus pneumoniae 3191 pbp2x, pbp2b, pbp1a and Streptococcus pneumoniae 72521 murM genes by broth microdilution method. The procedure, abridged:
as §1

The subject of assay [20] is Streptococcus pneumoniae. As to the kind of experiment: Antimicrobial activity against Streptococcus pneumoniae R6 transformed with Streptococcus pneumoniae 3191 pbp2x, pbp2b, pbp1a genes by broth microdilution method. The procedure, abridged:
as §1

Assay [21] deals with Streptococcus pneumoniae. As to the kind of experiment: Antimicrobial activity against Streptococcus pneumoniae R6 transformed with Streptococcus pneumoniae 72521 pbp2x gene by broth microdilution method. The procedure, abridged: as §1

Values after ≈ are worked out from the molar mass of the structure shown.

As a reminder, the MIC is the lowest concentration that inhibits growth of the organism. Higher therefore signals weaker potency. By MIC50 is commonly meant an inhibitory concentration at the 50% level, which refers to growth in some studies and to a panel of isolates in others. A lower MIC50 goes with greater potency. Broadly, the MIC90 is the lowest concentration that inhibits either 90% of growth or 90% of the strains tested, depending on the study. For the molecule `CC1(C)S[C@@H]2[C@H](NC(=O)[C@H](N)c3ccc(O)cc3)C(=O)N2[C@H]1C(=O)O` [AMOXICILLIN], the MIC with Streptococcus pneumoniae [1] is at most 0.015 µg/mL; in the assay with Streptococcus pneumoniae [3], 8 µg/mL (≈ 21.9 µM); against Streptococcus pneumoniae [4] it was 8 µg/mL (≈ 21.9 µM); in the assay on Streptococcus pneumoniae [5], 0.047 µg/mL (≈ 0.129 µM); with Streptococcus pneumoniae [6], 0.023 µg/mL (≈ 0.0629 µM); against Streptococcus pneumoniae [7], 0.032 µg/mL (≈ 0.0876 µM). Further, the MIC in the assay on Streptococcus pneumoniae [8] was determined as 0.094 µg/mL (≈ 0.257 µM); in the assay on Streptococcus pneumoniae [9] it was 0.19 µg/mL (≈ 0.52 µM); against Streptococcus pneumoniae [10] it was 0.19 µg/mL (≈ 0.52 µM); in the assay on Streptococcus pneumoniae [11], 0.5 µg/mL (≈ 1.37 µM); against Streptococcus pneumoniae [12], 0.75 µg/mL (≈ 2.05 µM); against Streptococcus pneumoniae [13], 1 µg/mL (≈ 2.74 µM). In addition, the MIC in the assay with Streptococcus pneumoniae [14] came out at 1 µg/mL (≈ 2.74 µM); in the assay with Streptococcus pneumoniae [15], 1 µg/mL (≈ 2.74 µM); with Streptococcus pneumoniae [16], 1.5 µg/mL (≈ 4.1 µM); against Streptococcus pneumoniae [17], 1.5 µg/mL (≈ 4.1 µM); in the assay on Streptococcus pneumoniae [18], 3 µg/mL (≈ 8.21 µM); in the assay on Streptococcus pneumoniae [19], 4 µg/mL (≈ 10.9 µM). Inhibition of growth with Streptococcus pneumoniae [20] (MIC) required 4 µg/mL (≈ 10.9 µM). In addition, the MIC50 in the assay with Streptococcus pneumoniae [2] was determined as 8 µg/mL (≈ 21.9 µM). This molecule yielded an MIC90 against Streptococcus pneumoniae [2] above 8 µg/mL.

In the assay on Streptococcus pneumoniae [2], `C[C@@H](O)[C@H]1C(=O)N2C(C(=O)O)=C(S[C@@H]3CN[C@H](C(=O)N(C)C)C3)[C@H](C)[C@H]12` [MEROPENEM] came in with an MIC50 of 1 µg/mL (≈ 2.61 µM) and an MIC90 of 2 µg/mL (≈ 5.22 µM).

In the case of `CC1(C)S[C@@H]2[C@H](NC(=O)Cc3ccccc3)C(=O)N2[C@H]1C(=O)O` [PENICILLIN G], the MIC against Streptococcus pneumoniae [1] was 0.015 µg/mL (≈ 0.0449 µM); with Streptococcus pneumoniae [21], 0.5 µg/mL (≈ 1.5 µM); against Streptococcus pneumoniae [3], 16 µg/mL (≈ 47.8 µM); in the assay with Streptococcus pneumoniae [4] it was 4 µg/mL (≈ 12 µM); with Streptococcus pneumoniae [5], 2 µg/mL (≈ 5.98 µM); with Streptococcus pneumoniae [6], 0.03 µg/mL (≈ 0.0897 µM). Moreover, the minimal inhibitory concentration (MIC) in the assay on Streptococcus pneumoniae [7] came to 2 µg/mL (≈ 5.98 µM); against Streptococcus pneumoniae [8] it was 0.5 µg/mL (≈ 1.5 µM); in the assay on Streptococcus pneumoniae [9], 1 µg/mL (≈ 2.99 µM); against Streptococcus pneumoniae [10] it was 2 µg/mL (≈ 5.98 µM); against Streptococcus pneumoniae [11], 0.5 µg/mL (≈ 1.5 µM); with Streptococcus pneumoniae [12], 1 µg/mL (≈ 2.99 µM). In addition, the MIC against Streptococcus pneumoniae [13] turned out to be 1 µg/mL (≈ 2.99 µM); in the assay on Streptococcus pneumoniae [14], 8 µg/mL (≈ 23.9 µM); against Streptococcus pneumoniae [15] it was 1 µg/mL (≈ 2.99 µM); against Streptococcus pneumoniae [16], 8 µg/mL (≈ 23.9 µM); against Streptococcus pneumoniae [17], 2 µg/mL (≈ 5.98 µM); in the assay on Streptococcus pneumoniae [18] it was 2 µg/mL (≈ 5.98 µM). In addition, the figures for the MIC against Streptococcus pneumoniae [19] and with Streptococcus pneumoniae [20] were 8 µg/mL (≈ 23.9 µM) and 4 µg/mL (≈ 12 µM), respectively. In the assay on Streptococcus pneumoniae [2], this molecule displayed an MIC50 of 8 µg/mL (≈ 23.9 µM). In the assay with Streptococcus pneumoniae [2], the MIC90 turned out to be 8 µg/mL (≈ 23.9 µM).

As for `CO/N=C(\C(=O)N[C@@H]1C(=O)N2C(C(=O)O)=C(COC(C)=O)CS[C@H]12)c1csc(N)n1` [CEFOTAXIME], the MIC in the assay with Streptococcus pneumoniae [1] was found to be 0.03 µg/mL (≈ 0.0659 µM); against Streptococcus pneumoniae [21], 0.06 µg/mL (≈ 0.132 µM); against Streptococcus pneumoniae [3], 4 µg/mL (≈ 8.78 µM); in the assay on Streptococcus pneumoniae [4], 2 µg/mL (≈ 4.39 µM); against Streptococcus pneumoniae [5], 0.03 µg/mL (≈ 0.0659 µM); in the assay on Streptococcus pneumoniae [6], 0.03 µg/mL (≈ 0.0659 µM). Further, the MIC against Streptococcus pneumoniae [7] is 0.06 µg/mL (≈ 0.132 µM); in the assay on Streptococcus pneumoniae [8] it was 0.5 µg/mL (≈ 1.1 µM); in the assay on Streptococcus pneumoniae [9] it was 0.5 µg/mL (≈ 1.1 µM); with Streptococcus pneumoniae [10], 1 µg/mL (≈ 2.2 µM); against Streptococcus pneumoniae [11], 2 µg/mL (≈ 4.39 µM); in the assay with Streptococcus pneumoniae [12], 2 µg/mL (≈ 4.39 µM). Besides, the MIC against Streptococcus pneumoniae [13] was found to be 2 µg/mL (≈ 4.39 µM); with Streptococcus pneumoniae [14], 2 µg/mL (≈ 4.39 µM); against Streptococcus pneumoniae [15] it was 2 µg/mL (≈ 4.39 µM); in the assay with Streptococcus pneumoniae [16], 2 µg/mL (≈ 4.39 µM); against Streptococcus pneumoniae [17], 4 µg/mL (≈ 8.78 µM); in the assay with Streptococcus pneumoniae [18], 4 µg/mL (≈ 8.78 µM). The MIC against Streptococcus pneumoniae [19] and against Streptococcus pneumoniae [20] was 16 µg/mL (≈ 35.1 µM) each time. For the same molecule, the MIC50 against Streptococcus pneumoniae [2] was 8 µg/mL (≈ 17.6 µM). For the same molecule, the MIC90 in the assay on Streptococcus pneumoniae [2] was found to be 8 µg/mL (≈ 17.6 µM).

With `CO/N=C(\C(=O)N[C@@H]1C(=O)N2C(C(=O)O)=C(CSc3nc(=O)c(O)nn3C)CS[C@H]12)c1csc(N)n1` [CEFTRIAXONE], the MIC in the assay on Streptococcus pneumoniae [1] worked out at 0.03 µg/mL (≈ 0.0541 µM); with Streptococcus pneumoniae [21] it was 0.5 µg/mL (≈ 0.902 µM); with Streptococcus pneumoniae [3], 8 µg/mL (≈ 14.4 µM); with Streptococcus pneumoniae [4] it was 4 µg/mL (≈ 7.21 µM); in the assay on Streptococcus pneumoniae [5], 2 µg/mL (≈ 3.61 µM); against Streptococcus pneumoniae [6], 0.06 µg/mL (≈ 0.108 µM). Moreover, the MIC came to 2 µg/mL (≈ 3.61 µM) in the assay on Streptococcus pneumoniae [7]; 1 µg/mL (≈ 1.8 µM) against Streptococcus pneumoniae [8]; 1 µg/mL (≈ 1.8 µM) in the assay with Streptococcus pneumoniae [9]; 2 µg/mL (≈ 3.61 µM) against Streptococcus pneumoniae [10]; 0.5 µg/mL (≈ 0.902 µM) against Streptococcus pneumoniae [11]; 2 µg/mL (≈ 3.61 µM) in the assay with Streptococcus pneumoniae [12]. Further, the MIC against Streptococcus pneumoniae [13] is 0.5 µg/mL (≈ 0.902 µM); in the assay on Streptococcus pneumoniae [14] it was 2 µg/mL (≈ 3.61 µM); with Streptococcus pneumoniae [15], 1 µg/mL (≈ 1.8 µM); with Streptococcus pneumoniae [16], 4 µg/mL (≈ 7.21 µM); against Streptococcus pneumoniae [17], 2 µg/mL (≈ 3.61 µM); with Streptococcus pneumoniae [18], 4 µg/mL (≈ 7.21 µM). For the same molecule, the MIC in the assay on Streptococcus pneumoniae [19] was 8 µg/mL (≈ 14.4 µM); against Streptococcus pneumoniae [20], 4 µg/mL (≈ 7.21 µM). The MIC50 in the assay on Streptococcus pneumoniae [2] was 8 µg/mL (≈ 14.4 µM). In the assay with Streptococcus pneumoniae [2], this molecule showed an MIC90 of 8 µg/mL (≈ 14.4 µM).

For the origin of these results see ChEMBL document CHEMBL1629597, “In vitro evaluation of the antimicrobial activity of ceftaroline against cephalosporin-resistant isolates of Streptococcus pneumoniae” (2009).
